Reference: ChEMBL document CHEMBL4808167, “Design, Synthesis, and Evaluation of Small Molecule Gαq/11 Protein Inhibitors for the Treatment of Uveal Melanoma” (J Med Chem, 2021)
Active and inactive are the calls of the source. The rule behind the calls is not given here.

What was measured:
[1] = Toxicity in nude BALB/c mouse xenografted with human MP41 cells assessed as morphological changes in kidney tissue at 10 to 30 mg/kg, ip administered once daily for 21 days and measured every 3 days by HE staining based assay; assay type: organism-based; conditions: in vivo, 504 h, dose 10-30 mg/kg, time 21 day
Method in brief: (§1)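 Nude BALB/c mice bearing serially passaged MP41 tumour slices (tertiary recipients, n = 8/group, randomized) dosed ip daily for 21 days at 10 or 30 mg/kg/d or vehicle. Body weight monitored every 3 days. Tissues collected at sacrifice, fixed in 4% paraformaldehyde 24 h, paraffin-embedded, H&E stained, viewed at ×100.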

[2] = biological target: T1, GNAQ/GNA11 (Homo sapiens) (UniProt P50148+P29992); test: Inhibition of Galphaq/11 (unknown origin) expressed in CHO cells coexpressing M1 receptor assessed as reduction in carbachol-induced IP1 accumulation at 10 uM preincubated for 1 hr followed by carbachol stimulation and measured after 1 hr by HTRF assay relative to control; assay type: cell-based; conditions: time 2.0 hrs
[3] = system: 921; test: Antiproliferative activity against human 92.1 cells assessed as inhibition of cell growth at 10 to 15 uM after 72 hrs by CKK8 assay; assay type: functional, cell-based; conditions: dose 10-15 µM
[4] = Toxicity in nude BALB/c mouse xenografted with human MP41 cells assessed as morphological changes in liver tissue at 10 to 30 mg/kg, ip administered once daily for 21 days and measured every 3 days by HE staining based assay; assay type: organism-based; conditions: in vivo, 504 h, dose 10-30 mg/kg, time 21 day; method in brief: as §1
[5] = Induction of apoptosis in human MP41 cells assessed as necrotic cells at 30 uM after 48 hrs by Annexin-V-FITC/propidium iodide staining based flow cytometry (reference value: 0.11%); assay type: functional
[6] = biological target: T1, GNAQ/GNA11 (Homo sapiens); test: Inhibition of Galphaq/11 in human MP41 cells xenografted mouse tumor tissue assessed as induction of YAP phosphorylation at 10 to 30 mg/kg, ip administered for 21 consecutive days by Western blot analysis; assay type: organism-based; conditions: dose 10-30 mg/kg, time 21.0 day
Method in brief: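 MP41 xenograft tumours from mice given 10 or 30 mg/kg/day ip for 21 consecutive days were analysed by Western blot. Probed for p-YAP, YAP, p-ERK and ERK, with GAPDH as loading control. Representative of triplicate experiments.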

[7] = system: MP41; test: Inhibition of colony formation in human MP41 cells at 5 to 15 uM after 9 days by crystal violet staining based light microscopic analysis; assay type: functional, cell-based; conditions: dose 5-15 µM, time 9.0 day
Method in brief: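 Cells seeded 4 × 10³/well, incubated overnight at 37 °C, 5% CO₂, then exposed to compound for 9 days until colonies visible, medium and inhibitor replaced every 3 days. Fixed in 4% paraformaldehyde 15 min, crystal violet-stained 30 min, colonies counted. Repeated twice.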

[8] = Induction of apoptosis in human MP41 cells assessed as late apoptotic cells at 15 uM after 48 hrs by Annexin-V-FITC/propidium iodide staining based flow cytometry (reference value: 3.28%); assay type: functional
[9] = biological target: T1, GNAQ/GNA11 (Homo sapiens); test: Inhibition of Galphaq/11 in human 921 cells assessed as reduction in ERK phosphorylation at 15 to 30 uM after 48 hrs by Western blot analysis; assay type: cell-based; conditions: b, dose 15-30 µM
Method in brief: (§2)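 92.1 and MP41 cells plated overnight, then exposed to compound 48 h. Lysed in ice-cold buffer and protein quantified by BCA. Resolved on 8−12% SDS−PAGE and transferred to PVDF. Probed for p-YAP Ser127, total YAP, p-ERK1/2 Thr202/Tyr204 and total ERK1/2, with GAPDH as loading control. ECL detection, triplicate.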

[10] = biological target: T1, GNAQ/GNA11 (Homo sapiens); test: Inhibition of Galphaq/11 in human MP41 cells assessed as induction of YAP phosphorylation at 5 to 15 uM after 48 hrs by Western blot analysis; assay type: cell-based; conditions: dose 5-15 µM; method in brief: as §2
[11] = biological target: T2, GNAQ/GNA11 (Homo sapiens, UniProt P50148+P29992); test: Inhibition of Galphaq/11 (unknown origin) expressed in CHO cells coexpressing M1 receptor assessed as reduction in carbachol-induced IP1 accumulation preincubated for 1 hr followed by carbachol stimulation and measured after 1 hr by HTRF assay; assay type: cell-based
T2 sequence (P50148 whole entry): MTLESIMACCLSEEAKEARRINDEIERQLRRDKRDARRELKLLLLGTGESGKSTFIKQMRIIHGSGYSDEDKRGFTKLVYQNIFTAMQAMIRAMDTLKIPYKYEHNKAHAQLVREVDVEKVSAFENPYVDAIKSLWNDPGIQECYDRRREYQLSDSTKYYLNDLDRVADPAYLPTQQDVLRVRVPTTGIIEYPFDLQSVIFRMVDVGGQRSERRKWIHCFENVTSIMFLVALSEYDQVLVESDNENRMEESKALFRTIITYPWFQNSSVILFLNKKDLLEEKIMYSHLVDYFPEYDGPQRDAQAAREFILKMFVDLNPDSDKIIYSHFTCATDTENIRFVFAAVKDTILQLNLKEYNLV
T2 sequence (P29992 whole entry): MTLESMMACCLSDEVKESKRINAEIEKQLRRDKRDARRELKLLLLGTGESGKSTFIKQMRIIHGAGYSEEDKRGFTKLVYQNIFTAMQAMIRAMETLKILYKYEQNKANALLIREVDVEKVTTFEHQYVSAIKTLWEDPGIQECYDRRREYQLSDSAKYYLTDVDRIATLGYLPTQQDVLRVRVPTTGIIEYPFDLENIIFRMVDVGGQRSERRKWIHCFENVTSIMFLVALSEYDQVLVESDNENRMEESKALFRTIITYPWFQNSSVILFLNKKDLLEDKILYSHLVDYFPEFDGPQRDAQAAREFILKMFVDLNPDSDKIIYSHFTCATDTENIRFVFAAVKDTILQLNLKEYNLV

[12] = Induction of apoptosis in human 921 cells assessed as necrotic cells at 5 uM after 48 hrs by Annexin-V-FITC/propidium iodide staining based flow cytometry (reference value: 0.26%); assay type: functional
[13] = Induction of apoptosis in human MP41 cells assessed as early apoptotic cells at 30 uM after 48 hrs by Annexin-V-FITC/propidium iodide staining based flow cytometry (reference value: 2.96%); assay type: functional
[14] = Induction of apoptosis in human 921 cells assessed as early apoptotic cells at 15 uM after 48 hrs by Annexin-V-FITC/propidium iodide staining based flow cytometry (reference value: 3.39%); assay type: functional
[15] = Half life in ICR mouse at 10 mg/kg, iv measured upto 24 hrs by LC-MS/MS analysis; assay type: ADME, organism-based; conditions: in vivo
Method in brief: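 Single dose in male ICR mice, 10 mg/kg iv or 30 mg/kg po, dissolved in 5% DMSO/95% saline. Blood drawn by catheter at 0, 5, 15, 30 min and 1, 2, 4, 6, 8, 24 h. Plasma spun 6800g 6 min at 2−8 °C, stored −80 °C, quantified by LC−MS/MS. Noncompartmental parameters, mean ± SD, n = 6.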

[16] = system: 921; test: Antiproliferative activity against human 92.1 cells assessed as inhibition of cell growth at 5 to 15 uM by CCK8 assay; assay type: functional, cell-based; conditions: dose 5-15 µM, time 24-96 hrs, TDE = time-dependent effect
[17] = system: MP41; test: Antiproliferative activity against human MP41 cells assessed as inhibition of cell growth at 15 to 30 uM by CCK8 assay; assay type: functional, cell-based; conditions: dose 15-30 µM, time 24-96 hrs, TDE = time-dependent effect

For `CC[C@@H](C)[C@H](N)C(=O)N1CCn2cc(-c3ccccc3)nc2[C@@H]1CC1CCCCC1`, the Activity [1] was “Non-Toxic”, the inhibition [2] was 36.5% and the Activity [3] was “Active”. The Activity [4] was “Non-Toxic”, the Activity [5] was 0.27% and the inhibition [6] was “Active”. The inhibition [7] was “Active”, the Activity [8] was 4.42% and the inhibition [9] was “Active”. The inhibition [10] was “Active”, the IC50 [11] was 22.6 µM and the Activity [12] was 0.43%. For the same molecule, the Activity [13] was 17.9%, the Activity [14] was 13.1% and the half-life [15] was 1.17 h. For the same molecule, the Activity [16] was “Tde” and the Activity [17] was “Tde”.
